Calls of active or inactive are those of the source. The rule behind the calls is not given here.

The test system of assay [1] is RPMI-8226. Kind of assay: cells. As to conditions: Homo sapiens, RPMI-8226, 72 h. In kind it is functional, cell-based.
Assay [2] concerns U-266. Kind of assay: cells. In kind it is functional, cell-based. As to conditions: Homo sapiens, U-266, 72 h.
In assay [3] the target is T1, Histone deacetylase 1 (Homo sapiens, UniProt Q13547). Kind of assay: Inhibition of full length recombinant human C-terminal FLAG-tagged HDAC1 expressed in sf9 cells preincubated for 5 mins followed by biotinylated H3K9-Ac substrate addition and measured after 60 mins by HTRF assay. (In general: Time-resolved FRET reads energy transfer from a long-lived donor to a nearby acceptor.)

Assay [4] has as its target T2, Protein deacetylase HDAC6 (Homo sapiens, UniProt Q9UBN7).
T2 sequence (Q9UBN7 whole entry): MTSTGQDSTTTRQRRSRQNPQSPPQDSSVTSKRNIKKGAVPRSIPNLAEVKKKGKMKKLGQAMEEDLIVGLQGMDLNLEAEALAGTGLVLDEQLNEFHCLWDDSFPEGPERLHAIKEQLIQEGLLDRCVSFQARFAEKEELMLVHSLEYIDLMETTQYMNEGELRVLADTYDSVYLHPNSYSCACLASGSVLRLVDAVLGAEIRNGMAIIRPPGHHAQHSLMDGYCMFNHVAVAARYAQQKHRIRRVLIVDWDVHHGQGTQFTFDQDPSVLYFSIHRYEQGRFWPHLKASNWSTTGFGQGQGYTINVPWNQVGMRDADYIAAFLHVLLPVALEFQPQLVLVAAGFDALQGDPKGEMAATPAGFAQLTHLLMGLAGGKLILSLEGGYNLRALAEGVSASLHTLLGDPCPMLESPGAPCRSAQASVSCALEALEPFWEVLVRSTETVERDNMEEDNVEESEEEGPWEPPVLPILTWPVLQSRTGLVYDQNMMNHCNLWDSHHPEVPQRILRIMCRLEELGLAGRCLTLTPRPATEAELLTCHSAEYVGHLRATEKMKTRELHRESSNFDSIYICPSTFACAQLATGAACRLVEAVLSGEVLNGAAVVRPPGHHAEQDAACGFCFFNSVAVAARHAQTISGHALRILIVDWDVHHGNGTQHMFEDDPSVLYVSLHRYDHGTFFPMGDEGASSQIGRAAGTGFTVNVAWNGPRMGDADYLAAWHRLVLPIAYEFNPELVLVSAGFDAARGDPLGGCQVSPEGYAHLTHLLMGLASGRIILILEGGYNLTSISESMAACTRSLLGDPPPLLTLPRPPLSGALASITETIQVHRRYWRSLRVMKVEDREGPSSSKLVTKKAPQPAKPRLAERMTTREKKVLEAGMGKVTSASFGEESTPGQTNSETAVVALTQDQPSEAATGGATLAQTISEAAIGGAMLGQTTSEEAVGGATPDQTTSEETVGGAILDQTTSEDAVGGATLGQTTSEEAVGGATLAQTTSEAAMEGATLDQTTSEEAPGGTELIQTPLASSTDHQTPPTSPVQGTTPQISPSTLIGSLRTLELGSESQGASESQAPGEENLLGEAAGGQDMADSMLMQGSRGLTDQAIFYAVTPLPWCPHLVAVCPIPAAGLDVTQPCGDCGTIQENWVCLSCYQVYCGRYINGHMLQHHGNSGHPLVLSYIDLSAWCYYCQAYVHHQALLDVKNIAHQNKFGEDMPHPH
Kind of assay: Inhibition of full length recombinant human N-terminal GST-tagged HDAC6 expressed in baculovirus infected sf9 cells preincubated for 5 mins followed by biotinylated H3K9-Ac substrate addition and measured after 60 mins by HTRF assay.

Assay [5] concerns the target Apoptosis regulator Bcl-2 (Homo sapiens, UniProt P10415). Kind of assay: Inhibition of FAM-Bid peptide binding to Bcl2 (unknown origin) by fluorescence polarization assay.
Assay [6] deals with T1, Histone deacetylase 1. Put plainly: Inhibition of HDAC1 in human RPMI8226 cells assessed as increase in acetylated-H3 level at 10 uM after 24 hrs by Western blot analysis. In kind it is cell-based. In short, it runs like this: (§1)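 RPMI-8226 cells exposed to compound at 10 μM for 24 h. Acetylated histone H3 and acetylated tubulin were then detected by immunoblot with specific antibodies.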

The species named for assay [7] is Homo sapiens. Kind of assay: Selectivity index, ratio of IC50 for full length recombinant human C-terminal FLAG-tagged HDAC1 expressed in sf9 cells to IC50 for full length recombinant human N-terminal GST-tagged HDAC6 expressed in baculovirus infected sf9 cells.
In assay [8] the target is T3, Protein deacetylase HDAC6 (Homo sapiens) (UniProt Q9UBN7).
T3 sequence (whole entry): T2 sequence (Q9UBN7 whole entry)
Put plainly: Inhibition of HDAC6 in human RPMI8226 cells assessed as increase in acetylated-tubulin level at 10 uM after 24 hrs by Western blot analysis. In kind it is cell-based. In short, it runs like this: as §1
(A western blot detects proteins with antibodies after separation by electrophoresis.)

Apoptosis regulator Bcl-2, sequence (P10415 whole entry): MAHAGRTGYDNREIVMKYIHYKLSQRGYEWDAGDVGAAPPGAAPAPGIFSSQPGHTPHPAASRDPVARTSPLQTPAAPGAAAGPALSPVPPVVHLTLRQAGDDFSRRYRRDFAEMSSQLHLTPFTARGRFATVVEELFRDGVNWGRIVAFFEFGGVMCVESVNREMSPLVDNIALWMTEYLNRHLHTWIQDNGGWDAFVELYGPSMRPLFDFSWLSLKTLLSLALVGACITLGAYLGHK
T1 sequence (Q13547 whole entry): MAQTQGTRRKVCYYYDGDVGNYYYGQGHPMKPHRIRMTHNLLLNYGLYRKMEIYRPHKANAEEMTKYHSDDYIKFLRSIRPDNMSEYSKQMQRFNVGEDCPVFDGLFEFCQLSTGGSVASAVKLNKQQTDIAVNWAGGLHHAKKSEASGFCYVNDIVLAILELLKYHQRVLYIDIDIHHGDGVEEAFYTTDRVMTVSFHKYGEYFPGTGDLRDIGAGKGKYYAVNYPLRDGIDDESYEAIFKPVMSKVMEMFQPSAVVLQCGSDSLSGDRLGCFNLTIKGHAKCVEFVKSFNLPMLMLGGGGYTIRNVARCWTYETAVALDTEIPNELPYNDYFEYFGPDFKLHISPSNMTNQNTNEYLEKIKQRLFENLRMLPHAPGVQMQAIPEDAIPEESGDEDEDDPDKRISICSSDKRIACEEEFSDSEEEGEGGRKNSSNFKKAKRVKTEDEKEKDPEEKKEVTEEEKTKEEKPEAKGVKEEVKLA

As to `CC1(C)CCC(CN2CCN(c3ccc(C(=O)NS(=O)(=O)c4ccc(NCC5CCOCC5)c([N+](=O)[O-])c4)c(Oc4cnc5[nH]ccc5c4)c3)CC2)=C(c2ccc(Cl)cc2)C1` [VENETOCLAX], the IC50 (in general, the concentration at which inhibition is half-maximal) in assay [1] was found to be 2.7 µM; in assay [2] it was 94 µM.

Turning to `CC1(C)CCC(CN2CCN(c3ccc(C(=O)NS(=O)(=O)c4ccc(NCCC(=O)NO)c([N+](=O)[O-])c4)c(Oc4cnc5[nH]ccc5c4)c3)CC2)=C(c2ccc(Cl)cc2)C1`, the IC50 in assay [3] and in assay [4] was over 1 µM in each case.

Take `CC1(C)CCC(CN2CCN(c3ccc(C(=O)NS(=O)(=O)c4ccc(NCCCCC(=O)NO)c([N+](=O)[O-])c4)c(Oc4cnc5[nH]ccc5c4)c3)CC2)=C(c2ccc(Cl)cc2)C1`: the IC50 in assay [3] and in assay [4] was over 1 µM throughout.

Take `O=C(CCCCCCNC(=O)c1cnc(N(c2ccccc2)c2ccccc2)nc1)NO` [RICOLINOSTAT]: the concentration for half-maximal inhibition (IC50) in assay [1] stood at 11 µM; in assay [2], 21.2 µM.

For `CC1(C)CCC(CN2CCN(c3ccc(C(=O)NS(=O)(=O)c4ccc(NCCCCCCCC(=O)NO)c([N+](=O)[O-])c4)c(Oc4cnc5[nH]ccc5c4)c3)CC2)=C(c2ccc(Cl)cc2)C1`, the IC50 is 0.25 µM in assay [5]; 0.2 µM in assay [1]; 0.281 µM in assay [3]; 8.7 µM in assay [2]; 0.019 µM in assay [4]. Besides, the inhibition result in assay [6] and in assay [8] was “Active” each time. Besides, the Ratio IC50 in assay [7] is over 10.

As for `CC1(C)CCC(CN2CCN(c3ccc(C(=O)NS(=O)(=O)c4ccc(NCC(=O)NO)c([N+](=O)[O-])c4)c(Oc4cnc5[nH]ccc5c4)c3)CC2)=C(c2ccc(Cl)cc2)C1`, the IC50 in assay [3] and in assay [4] was over 1 µM each time.

Take `CC1(C)CCC(CN2CCN(c3ccc(C(=O)NS(=O)(=O)c4ccc(NCCCCCC(=O)NO)c([N+](=O)[O-])c4)c(Oc4cnc5[nH]ccc5c4)c3)CC2)=C(c2ccc(Cl)cc2)C1`: the IC50 in assay [5] came out at 0.23 µM; in assay [1], 0.3 µM; in assay [3] it was 0.847 µM; in assay [2] it was 27.1 µM; in assay [4] it was 0.028 µM. Besides, the Ratio IC50 in assay [7] is over 10. In addition, the inhibition entry in assay [8] is “Active”.

`CC1(C)CCC(CN2CCN(c3ccc(C(=O)NS(=O)(=O)c4ccc(NCCCC(=O)NO)c([N+](=O)[O-])c4)c(Oc4cnc5[nH]ccc5c4)c3)CC2)=C(c2ccc(Cl)cc2)C1`: the IC50 in assay [3] and in assay [4] was over 1 µM in each case.

Take `CC1(C)CCC(CN2CCN(c3ccc(C(=O)NS(=O)(=O)c4ccc(NCCCCCCC(=O)NO)c([N+](=O)[O-])c4)c(Oc4cnc5[nH]ccc5c4)c3)CC2)=C(c2ccc(Cl)cc2)C1`: the IC50 in assay [5] was found to be 0.24 µM; in assay [1], 0.3 µM; in assay [3] it was 0.665 µM; in assay [2], 9.8 µM; in assay [4] it was 0.028 µM. In addition, the Ratio IC50 in assay [7] is over 10. Further, in assay [8], the inhibition result was “Active”.

The values are drawn from ChEMBL document CHEMBL4330103, “Design, synthesis, and bioactivity evaluation of novel Bcl-2/HDAC dual-target inhibitors for the treatment of multiple myeloma” (Bioorg Med Chem Lett, 2019).
